# Calls of active or inactive are those of the source. The calls are words filed in the database; no cut-off is given here.
# Columns and labels:
# [1] = system: Staphylococcus aureus; experiment: Inhibition of cell wall biosynthesis in Staphylococcus aureus assessed as cytoplasmic membrane rupture; format: functional, organism-based
# How it was run: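 S. aureus ATCC 25923 lawns on TSA with 6-mm paper discs carrying 20 μg compound or penicillin G. SEM: after 24 h at 37°C, agar at the edge of inhibition zones cut out, glutaraldehyde-osmium fixed, gold/palladium coated, imaged for cell morphology. Light microscopy: after 4–5 h, cells lifted onto coverslips from zones, Gram-stained (safranin counterstain), viewed bright-field.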
# [2] = system: Staphylococcus aureus; experiment: Growth inhibition against penicillin-susceptible Staphylococcus ATCC 25923 aureus after 24 hrs; format: functional, organism-based
# How it was run: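 Well-diffusion plate: 10^8 suspension in PBS pH 7.4 swabbed on TSA; 6-mm wells loaded with 20 μg compound (from 1 mg/mL DMSO stock), penicillin G 20 μg as comparator; 37°C, 24 h; growth-inhibition zones read.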
# [3] = system: Escherichia coli; experiment: Effect on pBR322 fragmentation at 5 to 100 uM after 24 hrs by agarose gel electrophoresis; format: functional
# How it was run: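 Supercoiled pBR322 (0.5 μg) in 50 mM sodium phosphate, pH 7.4, treated with 5–100 μM compound (added in DMSO; DMSO-only lane as control), 37°C for 24 h. Aliquots run on 1.2% agarose/TAE gel with ethidium bromide at 80 V/10 cm for 2.5 h, UV visualization of single- and double-strand breakage.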
# [4] = system: Staphylococcus aureus; experiment: Growth inhibition against methicillin-susceptible Staphylococcus aureus ATCC 25923 after 2 hrs by agar dilution; format: functional, organism-based
# [5] = system: Staphylococcus aureus; experiment: Effect on fatty acid biosynthesis in Staphylococcus aureus RN4220 assessed as [3H]acetate uptake relative to control; format: functional, organism-based
# How it was run: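 Strain RN4220 grown at 37 °C to A600 0.11 (1.3 x 10^7 cfu/mL), split into 5 mL tubes; drug added at 1x or 2x MIC (final DMSO 2%), penicillin G 2xMIC and no-drug controls. After 5 min, 3H-acetate added (4 μCi/mL); 0.8 mL aliquots at 15, 30, 45, 60 min extracted with chloroform/methanol; uptake compared with controls.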
# [6] = system: Staphylococcus aureus; experiment: Growth inhibition against […] Staphylococcus aureus ATCC 25923 after 2 hrs by agar dilution; format: functional, organism-based
# How it was run: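 Log-phase overnight culture inoculated at 10^6 cfu/mL into fresh Mueller-Hinton broth and shaken 1 hr at 35°C. Compound in DMSO then added at 1, 5 or 10 times the MIC, with MIC set by agar dilution in Mueller-Hinton II agar read after 24 hr at 37°C. Growth was followed by viable counts from plated dilutions (colonies counted after 24 hr) and OD 630 nm.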
# [7] = system: Staphylococcus aureus; experiment: Effect on RNA transcription in Staphylococcus aureus ATCC 25923 assessed as [3H]uridine incorporation after 20 mins relative to control; format: functional
# How it was run: (§1)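 Early log-phase cells in Luria Broth labelled with 3 μCi [methyl-3H]thymidine (DNA) or 3 μCi [5-3H]uridine (RNA), with or without drug at twice the MIC; ciprofloxacin (DNA) or rifampicin (RNA) as reference inhibitors, DMSO control. 50 μL samples taken at 5, 10, 20, 30, 45, 60 min into ice-cold 10% TCA; precipitated radioactivity by liquid scintillation, expressed relative to untreated control.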
# [8] = system: Staphylococcus aureus; experiment: Effect on DNA replication in Staphylococcus aureus ATCC 25923 assessed as inhibition of [3H]thymidine utilization after 30 mins relative to control; format: functional; set-up: scale not given: the % may be the effect or the level left; how it was run: as §1
SMILES,Activity [1],Activity [2],Activity [3],Activity [4],Activity [5],Activity [6],Activity [7] [%],Activity [8] [%]
CC1(C)S[C@@H]2[C@H](NC(=O)Cc3ccccc3)C(=O)N2[C@H]1C(=O)O,Active,inactive,,,,,,
CO[C@H]1C(=O)N(SC)[C@H]1c1ccccc1Cl,inactive,Active,inactive,Active,Active,Active,80,>90
CO[C@H]1/C=C/O[C@@]2(C)Oc3c(C)c(O)c4c(O)c(c(/C=N/N5CCN(C)CC5)c(O)c4c3C2=O)NC(=O)/C(C)=C\C=C\[C@H](C)[C@H](O)[C@@H](C)[C@@H](O)[C@@H](C)[C@H](OC(C)=O)[C@@H]1C [RIFAMPIN],,,,,,,<20,
O=C(O)c1cn(C2CC2)c2cc(N3CCNCC3)c(F)cc2c1=O [CIPROFLOXACIN],,,,,,,,65

# From ChEMBL document CHEMBL1147030, “N-thiolated beta-lactams: Studies on the mode of action and identification of a primary cellular target in Staphylococcus aureus” (2007)
